ChEMBL document CHEMBL1817572, “New, potent, selective, and short-acting peptidic V1a receptor agonists” (J Med Chem, 2011)
pEC50: −log10 of the molar value. Numbered stars: 1 amine (or outer) side, 2 acyl side, 3 side chain; on linkers, the order of the positions; unused ones are H or OH. Bridge positions count the residues as written; N and C are the ends. Square brackets hold non-standard residues; d marks the D form. Peptide text beside a SMILES is read from it. X1 = CCNCCC[C@H](N[*:1])C(=O)[*:2]; Cha = N[C@@H](CC1CCCCC1)C(=O)O; Orn = NCCC[C@H](N)C(=O)O; Dab = NCC[C@H](N)C(=O)O

Experiments:
Rattus norvegicus [1] = test: Vasoconstriction in Wistar rat assessed as assessed as decay in vasopressive duration of action at 0.1 nmol/kg, iv bolus measured over 10 sec interval; assay type: functional
Homo sapiens [2] = species on record: Homo sapiens; test: Selectivity ratio of EC50 for human oxytocin receptor to EC50 for human vasopressin V1a receptor
Vasopressin V2 receptor [3] = molecular target: T1, Vasopressin V2 receptor (Homo sapiens, UniProt P30518); test: Agonist activity at recombinant human vasopressin V2 receptor expressed in HEK293 cells by luciferase reporter gene assay; assay type: functional, cell-based; details: for pEC50: read-out: EC50; for EC50: read-out: pEC50 (converted)
Oxytocin receptor = molecular target: T2, Oxytocin receptor (Homo sapiens, UniProt P30559); test: Agonist activity at human OT receptor expressed in CHO-K1 cells by luciferase reporter gene assay; assay type: functional, cell-based; details: for pEC50: read-out: EC50; for EC50: read-out: pEC50 (converted)
T2 sequence (P30559 whole entry): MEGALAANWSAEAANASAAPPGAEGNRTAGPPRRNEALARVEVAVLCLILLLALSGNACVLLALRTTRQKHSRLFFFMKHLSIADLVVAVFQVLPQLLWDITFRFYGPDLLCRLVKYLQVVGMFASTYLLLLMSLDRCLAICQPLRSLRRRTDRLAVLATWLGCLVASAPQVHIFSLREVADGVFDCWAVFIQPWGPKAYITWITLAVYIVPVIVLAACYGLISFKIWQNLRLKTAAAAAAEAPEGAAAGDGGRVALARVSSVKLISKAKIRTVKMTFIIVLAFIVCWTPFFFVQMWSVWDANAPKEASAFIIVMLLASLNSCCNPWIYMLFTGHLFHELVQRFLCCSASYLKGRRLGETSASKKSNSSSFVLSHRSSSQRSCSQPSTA

[4] = molecular target: Vasopressin V1a/V2 (Homo sapiens) (UniProt P30518+P37288); test: Selectivity ratio of EC50 for human vasopressin V2 receptor to EC50 for human vasopressin V1a receptor
Vasopressin V1a receptor [5] = molecular target: Vasopressin V1a receptor (Rattus norvegicus, UniProt P30560); test: Agonist activity at recombinant rat vasopressin V1a receptor expressed in HEK293 cells by luciferase reporter gene assay; assay type: functional, cell-based; details: read-out: EC50
Vasopressin V1a receptor [6] = molecular target: Vasopressin V1a receptor (Homo sapiens, UniProt P37288); test: Agonist activity at recombinant human vasopressin V1a receptor expressed in HEK293 cells by luciferase reporter gene assay; assay type: functional, cell-based; details: read-out: EC50
Homo sapiens [7] = species on record: Homo sapiens; test: Selectivity ratio of EC50 for human vasopressin V1b receptor to EC50 for human vasopressin V1a receptor
Vasopressin V1b receptor = molecular target: T3, Vasopressin V1b receptor (Homo sapiens, UniProt P47901); test: Agonist activity at recombinant human vasopressin V1b receptor expressed in Flp-In-293 cells by luciferase reporter gene assay; assay type: functional, cell-based; details: read-out: EC50
T3 sequence (P47901 whole entry): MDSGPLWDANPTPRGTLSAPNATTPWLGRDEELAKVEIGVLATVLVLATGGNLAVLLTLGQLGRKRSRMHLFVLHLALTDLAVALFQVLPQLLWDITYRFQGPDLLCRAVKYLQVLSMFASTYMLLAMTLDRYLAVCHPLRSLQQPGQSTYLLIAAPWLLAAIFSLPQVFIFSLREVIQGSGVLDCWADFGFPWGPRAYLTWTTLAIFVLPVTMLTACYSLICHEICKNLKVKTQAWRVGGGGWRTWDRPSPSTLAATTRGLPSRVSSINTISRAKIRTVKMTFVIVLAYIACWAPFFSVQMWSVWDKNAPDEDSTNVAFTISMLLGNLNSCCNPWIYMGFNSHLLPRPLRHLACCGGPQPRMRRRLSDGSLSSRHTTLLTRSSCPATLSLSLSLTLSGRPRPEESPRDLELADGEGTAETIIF
Procedure, shortened: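 Reporter gene assays in HEK293 cells transiently cotransfected with V1a (human or rat) or human V2 receptor vector plus NFAT-luciferase (V1a) or CRE-luciferase (V2) reporter; V1b in Flp-In-293 stably expressing receptor, OT in CHO-K1 stably expressing receptor, both transiently transfected with NFAT-luciferase. Two days post-transfection, peptides added for 5 h at 37 °C, lysis with luciferin, luminescence read.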

Rattus norvegicus [8] = test: Vasoconstriction in Wistar rat assessed as assessed as decay in vasopressive duration of action at 6 nmol/kg, iv bolus measured over 10 sec interval; assay type: functional
Procedure, shortened: (§1)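 Fasted male Wistar rats (206–340 g) under isoflurane, then thiobutabarbital 150 mg/kg ip, ventilated, 37–38 °C, with carotid pressure and jugular dosing. Dibenamine 1.8 mg/rat iv pretreatment. Sequence: iv boluses (0.5 mL/kg) of heparinized vehicle, then two reference doses of 0.1 nmol/kg, then two test doses; one matches the reference diastolic pressure rise. Relative duration = reference decay rate / test decay rate; mean ± SEM.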

Rattus norvegicus [9] = test: Vasoconstriction in Wistar rat assessed as decay in vasopressive duration of action at 1 nmol/kg, iv bolus measured over 10 sec interval; assay type: functional; procedure, shortened: as §1
Rattus norvegicus [10] = test: Vasoconstriction in Wistar rat assessed as assessed as decay in vasopressive duration of action at 2 nmol/kg, iv bolus measured over 10 sec interval; assay type: functional; procedure, shortened: as §1
Vasopressin V2 receptor [11] = molecular target: T1, Vasopressin V2 receptor; test: Partial agonist activity at recombinant human vasopressin V2 receptor expressed in HEK293 cells by luciferase reporter gene assay; assay type: functional, cell-based
Procedure, shortened: (§2)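 Same luciferase reporter systems (OT in stable CHO-K1, V1b in stable Flp-In-293, each with transient NFAT-luciferase; V1a in HEK293 with NFAT-luciferase, V2 in HEK293 with CRE-luciferase). Peptides added for 5 h at 37 °C two days post-transfection, luminescence read. Partial agonism means efficacy <70%.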

[12] = molecular target: T4, Vasopressin V1b receptor (Homo sapiens) (UniProt P47901); test: Partial agonist activity at recombinant human vasopressin V1b receptor expressed in Flp-In-293 cells by luciferase reporter gene assay; assay type: functional, cell-based; procedure, shortened: as §2
T4 sequence (whole entry): T3 sequence (P47901 whole entry)

Rattus norvegicus [13] = test: Vasoconstriction in Wistar rat assessed as assessed as decay in vasopressive duration of action at 0.2 nmol/kg, iv bolus measured over 10 sec interval; assay type: functional

T1 sequence (P30518 whole entry): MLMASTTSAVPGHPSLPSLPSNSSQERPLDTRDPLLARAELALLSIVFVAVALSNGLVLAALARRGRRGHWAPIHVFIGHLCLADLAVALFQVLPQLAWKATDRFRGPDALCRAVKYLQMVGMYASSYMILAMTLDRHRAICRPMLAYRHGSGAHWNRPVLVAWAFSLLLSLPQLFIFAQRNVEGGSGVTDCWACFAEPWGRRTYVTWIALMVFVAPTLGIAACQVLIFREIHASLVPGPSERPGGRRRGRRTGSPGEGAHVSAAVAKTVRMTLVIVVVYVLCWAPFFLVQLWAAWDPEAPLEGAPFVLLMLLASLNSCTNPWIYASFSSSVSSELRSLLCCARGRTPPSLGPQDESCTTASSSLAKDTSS
Vasopressin V1a/V2 (Homo sapiens), sequence (P30518 whole entry, looked up): as the sequence (P30518 whole entry) above
Vasopressin V1a/V2 (Homo sapiens), sequence (P37288 whole entry, looked up): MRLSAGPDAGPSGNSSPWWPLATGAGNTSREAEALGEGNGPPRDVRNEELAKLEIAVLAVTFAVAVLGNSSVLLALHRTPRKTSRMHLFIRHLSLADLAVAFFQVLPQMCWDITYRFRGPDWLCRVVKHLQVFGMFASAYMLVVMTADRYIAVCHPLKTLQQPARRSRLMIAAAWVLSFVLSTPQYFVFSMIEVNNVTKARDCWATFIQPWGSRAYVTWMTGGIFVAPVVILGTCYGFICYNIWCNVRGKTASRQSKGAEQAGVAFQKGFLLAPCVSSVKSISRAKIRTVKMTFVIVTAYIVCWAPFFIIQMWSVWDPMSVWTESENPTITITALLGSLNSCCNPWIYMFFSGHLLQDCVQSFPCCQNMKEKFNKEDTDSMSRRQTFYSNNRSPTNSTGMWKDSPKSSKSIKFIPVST
Vasopressin V1a receptor (Homo sapiens, UniProt P37288), sequence (P37288 whole entry): as the sequence (P37288 whole entry, looked up) above
Vasopressin V1a receptor (Rattus norvegicus, UniProt P30560), sequence (P30560 whole entry): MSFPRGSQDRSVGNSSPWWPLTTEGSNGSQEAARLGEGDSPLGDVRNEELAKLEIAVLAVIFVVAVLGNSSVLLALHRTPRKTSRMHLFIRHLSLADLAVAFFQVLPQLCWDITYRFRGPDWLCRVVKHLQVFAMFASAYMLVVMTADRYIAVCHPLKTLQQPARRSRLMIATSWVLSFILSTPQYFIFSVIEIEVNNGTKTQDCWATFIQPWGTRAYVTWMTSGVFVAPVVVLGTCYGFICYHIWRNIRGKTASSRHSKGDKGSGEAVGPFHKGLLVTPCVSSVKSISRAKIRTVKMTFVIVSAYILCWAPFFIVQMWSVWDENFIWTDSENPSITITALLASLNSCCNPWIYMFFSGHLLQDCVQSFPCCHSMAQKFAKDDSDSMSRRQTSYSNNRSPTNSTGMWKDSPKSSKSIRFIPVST

Ratio EC50 (Homo sapiens [2])	pEC50 (Vasopressin V2 receptor [3]; hek293)	EC50 (Vasopressin V2 receptor [3]) [nM]	pEC50 (Oxytocin receptor; cho-k1)	EC50 (Oxytocin receptor) [nM]	Ratio EC50 [4]	pEC50 (Vasopressin V1a receptor [5])	pEC50 (Vasopressin V1a receptor [6])	Ratio EC50 (Homo sapiens [7])	pEC50 (Vasopressin V1b receptor)	SMILES	Time (Rattus norvegicus [1]) [unitless ratio]	Time (Rattus norvegicus [8]) [unitless ratio]	Time (Rattus norvegicus [9]) [unitless ratio]	Time (Rattus norvegicus [10]) [unitless ratio]	pEC50 (Vasopressin V2 receptor [3])	Efficacy (Vasopressin V2 receptor [11]) [%]	pEC50 (Oxytocin receptor)	Efficacy [12] [%]	Time (Rattus norvegicus [13]) [min]
										N=C(N)NCCC[C@H](NC(=O)[C@@H]1CCCN1C(=O)[C@@H]1CSSC[C@H](N)C(=O)N[C@@H](Cc2ccc(O)cc2)C(=O)N[C@@H](Cc2ccccc2)C(=O)N[C@@H](CCC(N)=O)C(=O)N[C@@H](CC(N)=O)C(=O)N1)C(=O)NCC(N)=O [VASOPRESSIN]	1								
> 10000	< 5.00	> 10000	< 5.00	> 10000	> 10000	8.10	9.00	120	6.92	CCNCCC[C@H](NC(=O)[C@@H]1CCCN1C(=O)[C@@H]1CSSC[C@H](N)C(=O)N[C@@H](Cc2ccccc2)C(=O)N[C@@H]([C@@H](C)CC)C(=O)N[C@@H](CC(N)=O)C(=O)N[C@@H](CC(N)=O)C(=O)N1)C(=O)NCC(N)=O (H-CFINNCP[X1]G-NH2; disulfide 1-6)		2.4							
> 5800	< 5.00	> 10000	< 5.00	> 10000	> 5800	9.00	8.77	36	7.21	CC[C@H](C)[C@@H]1NC(=O)[C@H](Cc2ccccc2)NC(=O)[C@@H](N)CSSC[C@@H](C(=O)N2CCC[C@H]2C(=O)N[C@@H](CCCN)C(=O)NCC(N)=O)NC(=O)[C@H](CC(N)=O)NC(=O)[C@H](CC(=O)N(C)C)NC1=O (H-CFID(NMe2)NCP[Orn]G-NH2; disulfide 1-6)			1.6						
> 40000			< 5.00	> 10000	3000	8.68	9.60	32	8.10	CC[C@H](C)[C@@H]1NC(=O)[C@H](CC2CCCCC2)NC(=O)[C@@H](N)CSSC[C@@H](C(=O)N2CCC[C@H]2C(=O)N[C@@H](CCN)C(=O)NCC(N)=O)NC(=O)[C@H](CC(N)=O)NC(=O)[C@H](CCC(N)=O)NC1=O (H-C[Cha]IQNCP[Dab]G-NH2; disulfide 1-6)				3.1	6.12				

SMILES	Ratio EC50 (Homo sapiens [2])	pEC50 (Vasopressin V2 receptor [3]; hek293)	EC50 (Vasopressin V2 receptor [3]) [nM]	pEC50 (Oxytocin receptor; cho-k1)	EC50 (Oxytocin receptor) [nM]	Ratio EC50 [4]	pEC50 (Vasopressin V1a receptor [5])	pEC50 (Vasopressin V1a receptor [6])	Ratio EC50 (Homo sapiens [7])	pEC50 (Vasopressin V1b receptor)	Time (Rattus norvegicus [1]) [unitless ratio]	Time (Rattus norvegicus [8]) [unitless ratio]	Time (Rattus norvegicus [9]) [unitless ratio]	Time (Rattus norvegicus [10]) [unitless ratio]	pEC50 (Vasopressin V2 receptor [3])	Efficacy (Vasopressin V2 receptor [11]) [%]	pEC50 (Oxytocin receptor)	Efficacy [12] [%]	Time (Rattus norvegicus [13]) [min]
CCNCCC[C@H](NC(=O)[C@@H]1CCCN1C(=O)[C@@H]1CSSC[C@H](N)C(=O)N[C@@H](Cc2ccccc2)C(=O)N[C@@H]([C@@H](C)CC)C(=O)N[C@@H](CCC(N)=O)C(=O)N[C@@H](CC(N)=O)C(=O)N1)C(=O)NCC(N)=O (H-CFIQNCP[X1]G-NH2; disulfide 1-6)	56					450	9.80	9.24	56	7.49					6.59	< 70	7.49	< 70	2.1
